The values below come from ChEMBL document CHEMBL1649147, “Antistaphylococcal activity of dihydrophthalazine antifolates, a family of novel antibacterial drugs” (2009).

Structures are written as SMILES. Converted amounts (≈) assume the structure as drawn.

In one assay the test system is Staphylococcus aureus. Kind of assay: Antibacterial activity against methicillin-susceptible Staphylococcus aureus ATCC 29213 after 50 passages by agar dilution method. The class given is functional. The settings on record: ATCC29213. The essentials: (§1)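 Daily serial passage for up to 50 days at 35°C for 24 h in 1 ml MHB. […] Each transfer used 10 µl from the tube nearest the MIC (1–2 dilutions below) with the same turbidity as the drug-free control. […] MICs were measured by agar dilution, with changes given as log2 steps.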
`COc1cc(Cc2cnc(N)nc2N)cc(/C=C/C(=O)N2N=Cc3ccccc3C2c2cnc(N(C)C)nc2)c1OC` (configuration not stated) registered an MIC of 0.5 µg/mL (≈ 0.884 µM).

The subject of the next assay is Staphylococcus aureus. The assay can be described thus: Antibacterial activity against methicillin-susceptible, vancomycin-intermediate Staphylococcus aureus 505 by broth macrodilution method.
Conditions: not given
It is filed as functional.
Consider `COc1cc(Cc2cnc(N)nc2N)cc(/C=C/C(=O)N2N=Cc3ccccc3C2c2cnc(N(C)C)nc2)c1OC` (configuration not stated), for which the MIC was found to be 0.03 µg/mL (≈ 0.053 µM).

For a further assay, the system named is Staphylococcus epidermidis. Kind of assay: Antibacterial activity against coagulase-negative Staphylococcus epidermidis 051 after 10 passages in MBH without antibiotic by agar dilution method. It is filed as functional.
Conditions: not given
The essentials:
(§2)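 After drug-selective serial passage, selected clones were passaged 10 times in antibiotic-free MHB. MICs were then redetermined, and the change is expressed as log2 dilution steps.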
For `COc1cc(Cc2cnc(N)nc2N)cc(/C=C/C(=O)N2N=Cc3ccccc3C2c2cnc(N(C)C)nc2)c1OC` (configuration not stated), the MIC was found to be 4 µg/mL (≈ 7.07 µM).

A further assay deals with Staphylococcus aureus. The assay can be described thus: Antibacterial activity against methicillin-resistant Staphylococcus aureus by agar dilution method. The class given is functional.
Conditions: not given
The essentials: (§3)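 Agar dilution on Mueller-Hinton agar per CLSI guidelines. S. aureus ATCC 29213 and E. faecalis ATCC 29212 were run with each set, and test MICs were accepted only when the control strains fell within acceptable ranges.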
Turning to `COc1cc(Cc2cnc(N)nc2N)cc(/C=C/C(=O)N2N=Cc3ccccc3C2c2cnc(N(C)C)nc2)c1OC` (configuration not stated), the MIC50 came to 0.03 µg/mL (≈ 0.053 µM) and the MIC90 turned out to be 0.125 µg/mL (≈ 0.221 µM).

Another assay relates to Staphylococcus epidermidis. The assay can be described thus: Antibacterial activity against methicillin-susceptible coagulase-negative Staphylococcus epidermidis 057 by broth macrodilution method. It is filed as functional.
Conditions: not given
In turn, `COc1cc(Cc2cnc(N)nc2N)cc(/C=C/C(=O)N2N=Cc3ccccc3C2c2cnc(N(C)C)nc2)c1OC` (configuration not stated) displayed an MIC of 4 µg/mL (≈ 7.07 µM).

Another assay has as its system Staphylococcus aureus. Kind of assay: Antibacterial activity against methicillin-susceptible, vancomycin-intermediate Staphylococcus aureus 505 after 50 passages by agar dilution method. It is filed as functional.
Conditions: not given
Summed up:
as §1
In the case of `COc1cc(Cc2cnc(N)nc2N)cc(/C=C/C(=O)N2N=Cc3ccccc3C2c2cnc(N(C)C)nc2)c1OC` (configuration not stated), the lowest concentration to inhibit growth (MIC) was 8 µg/mL (≈ 14.1 µM).

A further assay has as its system Staphylococcus epidermidis. Kind of assay: Antibacterial activity against coagulase-negative Staphylococcus epidermidis 057 by agar dilution method. The class given is functional.
Conditions: not given
The essentials: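 Agar dilution MIC determined on Mueller-Hinton agar following CLSI guidelines. S. aureus ATCC 29213 and Enterococcus faecalis ATCC 29212 were run as quality controls with each set, and test MICs were accepted only when the control MICs fell within acceptable ranges. Test organism was a coagulase-negative S. epidermidis strain.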
With `COc1cc(Cc2cnc(N)nc2N)cc(/C=C/C(=O)N2N=Cc3ccccc3C2c2cnc(N(C)C)nc2)c1OC` (configuration not stated), the lowest concentration to inhibit growth (MIC) was 8 µg/mL (≈ 14.1 µM).

The subject of a further assay is Staphylococcus epidermidis. Kind of assay: Antibacterial activity against coagulase-negative Staphylococcus epidermidis 057 after 10 passages in MBH without antibiotic by agar dilution method. The class given is functional.
Conditions: not given
The essentials:
as §2
As to `COc1cc(Cc2cnc(N)nc2N)cc(/C=C/C(=O)N2N=Cc3ccccc3C2c2cnc(N(C)C)nc2)c1OC` (configuration not stated), the MIC amounted to 128 µg/mL (≈ 226 µM).

In the next assay the test system is Staphylococcus aureus. The assay can be described thus: Antibacterial activity against methicillin-resistant Staphylococcus aureus 145 by broth macrodilution method. The class given is functional.
Conditions: not given
The compound `COc1cc(Cc2cnc(N)nc2N)cc(/C=C/C(=O)N2N=Cc3ccccc3C2c2cnc(N(C)C)nc2)c1OC` (configuration not stated) registered an MIC of 0.25 µg/mL (≈ 0.442 µM).

The next assay concerns Staphylococcus epidermidis. Kind of assay: Antibacterial activity against coagulase-negative Staphylococcus epidermidis 057 assessed as change in MIC by agar dilution method after serial passages in the absence of antibiotic relative to control. The class given is functional.
Conditions: not given
Summed up: as §2
As for `COc1cc(Cc2cnc(N)nc2N)cc(/C=C/C(=O)N2N=Cc3ccccc3C2c2cnc(N(C)C)nc2)c1OC` (configuration not stated), the “fold change (FC)” value is listed as -1.

For the next assay, the system named is Staphylococcus aureus. The assay can be described thus: Antibacterial activity against methicillin-resistant Staphylococcus aureus ATCC 43300 by broth macrodilution method. The class given is functional. As to conditions: ATCC43300.
The compound `COc1cc(Cc2cnc(N)nc2N)cc(/C=C/C(=O)N2N=Cc3ccccc3C2c2cnc(N(C)C)nc2)c1OC` (configuration not stated) had an MIC of 0.03 µg/mL (≈ 0.053 µM).

In the next assay the test system is Staphylococcus aureus. The assay can be described thus: Antibacterial activity against Tmp-susceptible coagulase-negative Staphylococcus aureus by agar dilution method. It is filed as functional.
Conditions: not given
The essentials:
(§4)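 MICs by agar dilution on Mueller-Hinton agar following CLSI guidelines. S. aureus ATCC 29213 and E. faecalis ATCC 29212 were run as quality controls with each set, and test-strain MICs were kept only if control MICs fell within acceptable ranges.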
In turn, `COc1cc(Cc2cnc(N)nc2N)cc(/C=C/C(=O)N2N=Cc3ccccc3C2c2cnc(N(C)C)nc2)c1OC` (configuration not stated) had a minimum inhibitory concentration (MIC) of at most 0.008 µg/mL.

The next assay deals with Staphylococcus epidermidis. Kind of assay: Antibacterial activity against coagulase-negative Staphylococcus epidermidis 051 by agar dilution method.
Conditions: not given
It is filed as functional. Summed up:
as §4
As for `COc1cc(Cc2cnc(N)nc2N)cc(/C=C/C(=O)N2N=Cc3ccccc3C2c2cnc(N(C)C)nc2)c1OC` (configuration not stated), the MIC was 0.125 µg/mL (≈ 0.221 µM).

For the next assay, the system named is Staphylococcus aureus. Kind of assay: Antibacterial activity against methicillin-resistant Staphylococcus aureus ATCC 43300 after 50 passages by agar dilution method. The settings on record: ATCC43300. It is filed as functional. Summed up:
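Serial passage under drug. Inoculum was ~1 × 10^6 CFU/ml from overnight MHA growth, in 1 ml MHB at 35°C for 24 h. Drug ranged from 4 log2 steps above to 3 log2 steps below the MIC. […] MIC change is given as log2 steps.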
`COc1cc(Cc2cnc(N)nc2N)cc(/C=C/C(=O)N2N=Cc3ccccc3C2c2cnc(N(C)C)nc2)c1OC` (configuration not stated) gave an MIC of 1 µg/mL (≈ 1.77 µM).

The test system of a further assay is Staphylococcus aureus. Kind of assay: Antibacterial activity against methicillin-resistant and vancomycin-resistant Staphylococcus aureus VRS1 by agar dilution method. It is filed as functional.
Conditions: not given
Summed up:
as §3
For the compound `COc1cc(Cc2cnc(N)nc2N)cc(/C=C/C(=O)N2N=Cc3ccccc3C2c2cnc(N(C)C)nc2)c1OC` (configuration not stated), the MIC came out at 0.25 µg/mL (≈ 0.442 µM).

The subject of another assay is Staphylococcus epidermidis. The assay can be described thus: Antibacterial activity against methicillin-resistant, Linezolid non-susceptible coagulase-negative Staphylococcus epidermidis 345 by agar dilution method. The class given is functional.
Conditions: not given
For `COc1cc(Cc2cnc(N)nc2N)cc(/C=C/C(=O)N2N=Cc3ccccc3C2c2cnc(N(C)C)nc2)c1OC` (configuration not stated), the MIC turned out to be 0.06 µg/mL (≈ 0.106 µM).

The subject of the next assay is coagulase-negative staphylococci. The assay can be described thus: Antibacterial activity against methicillin-resistant coagulase-negative staphylococci by agar dilution method.
Conditions: not given
As to `COc1cc(Cc2cnc(N)nc2N)cc(/C=C/C(=O)N2N=Cc3ccccc3C2c2cnc(N(C)C)nc2)c1OC` (configuration not stated), the MIC50 is 0.06 µg/mL (≈ 0.106 µM) and the MIC90 worked out at 0.5 µg/mL (≈ 0.884 µM).

The next assay has as its system Staphylococcus epidermidis. The assay can be described thus: Antibacterial activity against coagulase-negative Staphylococcus epidermidis 225 after 10 passages in MBH without antibiotic by agar dilution method. The class given is functional.
Conditions: not given
Summed up: as §2
For `COc1cc(Cc2cnc(N)nc2N)cc(/C=C/C(=O)N2N=Cc3ccccc3C2c2cnc(N(C)C)nc2)c1OC` (configuration not stated), the MIC was determined as 2 µg/mL (≈ 3.54 µM).

For the next assay, the system named is Staphylococcus aureus. Kind of assay: Antibacterial activity against Tmp-susceptible Staphylococcus aureus by agar dilution method. The class given is functional.
Conditions: not given
Summed up: as §4
`COc1cc(Cc2cnc(N)nc2N)cc(/C=C/C(=O)N2N=Cc3ccccc3C2c2cnc(N(C)C)nc2)c1OC` (configuration not stated) displayed an MIC50 of 0.03 µg/mL (≈ 0.053 µM) and an MIC90 of 0.03 µg/mL (≈ 0.053 µM).
